Results published in ChEMBL document CHEMBL5032493, “Synthesis and Evaluation of PPARδ Agonists That Promote Osteogenesis in a Human Mesenchymal Stem Cell Culture and in a Mouse Model of Human Osteoporosis” (J Med Chem, 2021).
Calls of active or inactive are those of the source. No cut-off for these calls is given here.

How the values were obtained:
[1] = system: Mesenchymal stem cells; experiment: Induction of adipogenesis differentiation in human Mesenchymal stem cells at 20 uM incubated for 21 days by […] staining-based microscopic analysis; format: functional, cell-based; settings: time 21.0 day
[2] = system: Mus musculus; experiment: Antiosteoporotic activity against OVX-induced bone loss C57BL/6 mouse model assessed as increase in trabecular bone density at 10 mg/kg, po for 6 weeks by microcomputed tomography method relative to sham treated control; format: functional, organism-based
Outline: (§1)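 Female C57BL/6 mice ovariectomized at 12 weeks of age; sham-operated group kept ovaries intact. After recovery, daily oral gavage of compound or vehicle for 6 weeks, sacrifice at 22 weeks of age. Distal femur trabecular structure analysed by micro-computed tomography, including bone volume/total volume, compared with sham mice; GW0742 as positive control.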

[3] = system: Mesenchymal stem cells; experiment: Induction of osteogenesis differentiation in human Mesenchymal stem cells at 20 uM incubated for 21 days by Alizarin Red S staining-based microscopic analysis; format: functional, cell-based; settings: time 21.0 day
[4] = biological target: T1, Peroxisome proliferator-activated receptor alpha (Homo sapiens) (UniProt Q07869); experiment: Agonist activity at human PPARalpha transfected in COS-7 cells assessed maximum luciferase activity measured after 24 hrs by cell based luciferase transactivation assay relative to gemfibrozil; settings: filed as agonist
T1 sequence (whole entry): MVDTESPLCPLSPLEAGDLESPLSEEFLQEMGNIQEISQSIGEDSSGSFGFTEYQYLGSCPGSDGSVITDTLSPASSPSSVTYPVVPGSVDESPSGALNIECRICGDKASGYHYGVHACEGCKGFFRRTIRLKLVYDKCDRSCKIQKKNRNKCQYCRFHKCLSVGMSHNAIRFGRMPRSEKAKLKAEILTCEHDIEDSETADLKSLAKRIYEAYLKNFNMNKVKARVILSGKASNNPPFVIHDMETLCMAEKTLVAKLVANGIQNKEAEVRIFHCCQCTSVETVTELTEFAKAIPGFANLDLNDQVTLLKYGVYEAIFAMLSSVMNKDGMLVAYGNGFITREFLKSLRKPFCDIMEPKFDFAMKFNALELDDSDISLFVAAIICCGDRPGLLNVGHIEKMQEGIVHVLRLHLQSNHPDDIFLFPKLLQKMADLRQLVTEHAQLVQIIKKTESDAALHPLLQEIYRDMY
Outline: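 Transient transfection of COS-7 cells with human PPARα, PPARγ or PPARδ plus luciferase reporter; constitutive Renilla luciferase also read. […] Three or more independent experiments in triplicate (N ≥ 9).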

[5] = system: Mus musculus; experiment: Antiosteoporotic activity against OVX-induced bone loss C57BL/6 mouse model assessed as increase in ratio of bone volume to total volume at 10 mg/kg, po for 6 weeks by microcomputed tomography method relative to sham treated control; format: functional, organism-based; outline: as §1
[6] = system: Mesenchymal stem cells; experiment: Induction of adipogenesis differentiation in human Mesenchymal stem cells at 10 uM incubated for 21 days by […] staining-based microscopic analysis; format: functional, cell-based; settings: time 21.0 day
[7] = biological target: T2, Peroxisome proliferator-activated receptor gamma (Homo sapiens, UniProt P37231); experiment: Agonist activity at human PPARgamma transfected in COS-7 cells assessed luciferase activity measured after 24 hrs by cell based luciferase transactivation assay
T2 sequence (P37231 whole entry): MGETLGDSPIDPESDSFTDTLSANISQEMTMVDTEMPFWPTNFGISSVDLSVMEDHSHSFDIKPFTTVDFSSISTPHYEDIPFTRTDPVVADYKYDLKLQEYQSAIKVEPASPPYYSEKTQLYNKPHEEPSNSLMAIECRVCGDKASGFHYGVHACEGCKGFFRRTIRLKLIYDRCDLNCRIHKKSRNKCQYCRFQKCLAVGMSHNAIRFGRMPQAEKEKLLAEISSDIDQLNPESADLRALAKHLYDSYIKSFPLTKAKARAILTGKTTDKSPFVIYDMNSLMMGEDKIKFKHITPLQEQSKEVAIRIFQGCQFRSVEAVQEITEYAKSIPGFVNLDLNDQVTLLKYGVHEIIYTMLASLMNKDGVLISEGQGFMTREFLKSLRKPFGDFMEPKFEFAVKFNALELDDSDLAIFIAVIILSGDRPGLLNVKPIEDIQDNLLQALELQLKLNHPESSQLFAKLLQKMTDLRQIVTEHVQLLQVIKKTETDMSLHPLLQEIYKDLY

[8] = Toxicity in OVX-induced bone loss C57BL/6 mouse model assessed as change in behaviour at 10 mg/kg, po for 6 weeks; format: organism-based; settings: in vivo, 1008 h
Outline: (§2)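 OVX C57BL/6 females (surgery at 12 weeks, sham controls) dosed daily by oral gavage for 6 weeks. Gross toxicity monitored during dosing as weight, behaviour, eating and other habits versus controls.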

[9] = system: Mesenchymal stem cells; experiment: Induction of osteogenesis differentiation in human Mesenchymal stem cells at 1 uM incubated for 21 days by Alizarin Red S staining-based microscopic analysis; format: functional, cell-based; settings: time 21.0 day
[10] = Toxicity in OVX-induced bone loss C57BL/6 mouse model assessed as change in body weight at 10 mg/kg, po for 6 weeks; format: organism-based; settings: in vivo, 1008 h; outline: as §2
[11] = Glutathione reactivity at pH 7.4 assessed as compound remaining measured after 24 hrs by LC-MS/MS method; format: physicochemical; settings: pH 7.4, 24 h
Outline: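 Substrate incubated in triplicate with 10-fold excess glutathione in pH 7.4 phosphate buffer containing 50% methanol at 25 °C for up to 24 h. Substrate loss followed at several time points by LC-MS/MS, which also confirmed the structure of glutathione conjugates.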

[12] = system: Mesenchymal stem cells; experiment: Cytotoxicity against human Mesenchymal stem cells expressing human PPARdelta assessed as morphological changes at 50 uM by microscopy analysis; format: cell-based
[13] = system: COS-7 (Chlorocebus aethiops); experiment: Cytotoxicity against COS-7 cells expressing human PPARdelta assessed as morphological changes at lower concentration by microscopy analysis; settings: monkey
[14] = system: Mesenchymal stem cells; experiment: Induction of osteogenesis differentiation in human Mesenchymal stem cells at 10 uM incubated for 21 days by Alizarin Red S staining-based microscopic analysis; format: functional, cell-based; settings: time 21.0 day
[15] = Toxicity in OVX-induced bone loss C57BL/6 mouse model assessed as change in eating at 10 mg/kg, po for 6 weeks; format: organism-based; settings: in vivo, 1008 h; outline: as §2
[16] = system: Mus musculus; experiment: Antiosteoporotic activity against OVX-induced bone loss C57BL/6 mouse model assessed as increase in microarchitectures at 10 mg/kg, po for 6 weeks by microcomputed tomography method relative to sham treated control; format: functional, organism-based; outline: as §1
[17] = biological target: T3, Peroxisome proliferator-activated receptor delta (Homo sapiens, UniProt Q03181); experiment: Agonist activity at human PPARdelta transfected in COS-7 cells assessed luciferase activity measured after 24 hrs by cell based luciferase transactivation assay
T3 sequence (Q03181 whole entry): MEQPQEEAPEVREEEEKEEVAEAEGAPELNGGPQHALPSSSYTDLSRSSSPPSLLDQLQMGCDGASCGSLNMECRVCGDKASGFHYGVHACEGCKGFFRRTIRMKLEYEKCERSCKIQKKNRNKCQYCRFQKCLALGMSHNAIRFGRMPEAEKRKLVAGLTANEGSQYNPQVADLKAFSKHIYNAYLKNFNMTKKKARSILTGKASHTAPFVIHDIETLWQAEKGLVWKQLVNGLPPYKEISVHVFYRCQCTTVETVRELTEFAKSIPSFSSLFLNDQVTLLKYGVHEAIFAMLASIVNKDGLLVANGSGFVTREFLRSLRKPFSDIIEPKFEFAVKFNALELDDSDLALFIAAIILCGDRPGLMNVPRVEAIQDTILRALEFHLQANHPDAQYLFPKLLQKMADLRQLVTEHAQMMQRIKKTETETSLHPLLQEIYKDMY

[18] = biological target: T4, Peroxisome proliferator-activated receptor alpha (Homo sapiens, UniProt Q07869); experiment: Agonist activity at human PPARalpha transfected in COS-7 cells assessed luciferase activity measured after 24 hrs by cell based luciferase transactivation assay
T4 sequence (Q07869 whole entry): T1 sequence (whole entry)
Outline: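 Transient transfection of COS-7 cells with human PPARα, PPARγ or PPARδ plus luciferase reporter; constitutive Renilla luciferase also read. Three or more independent experiments in triplicate (N ≥ 9).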

[19] = system: Mesenchymal stem cells; experiment: Induction of adipogenesis differentiation in human Mesenchymal stem cells at 1 uM incubated for 21 days by […] staining-based microscopic analysis; format: functional, cell-based; settings: time 21.0 day
[20] = Cytotoxicity against human HEK293T/17 cells assessed as reduction in cell viability at 10 to 100 uM measured after 24 hrs by MTT assay; format: cell-based; settings: hek293t/17, 24 h, dose 10-100 µM
Outline: (§3)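 HEK 293T/17 cultures exposed to agent for 24 h or 72 h; viability by MTT. Controls: H2O2 (toxic positive), plain medium, vehicle at 0.1% DMSO corresponding to the 100 μM dose; doses by serial dilution in medium. Quadruplicate (N = 4), mean with SD; two-tailed P versus 0 μM. Viability <70% taken as relevant to human toxicity.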

[21] = system: PPARdelta (human, expressed in COS-7 cells); experiment: Cell toxicity index, ratio of CT50 to EC50 for agonist activity at human PPARdelta expressed in COS-7 cells; settings: monkey
[22] = system: L929; experiment: Cytotoxicity against mouse L929 cells assessed as reduction in cell viability at 100 uM; format: cell-based; settings: l929, 100 µM
[23] = Cytotoxicity against human HEK293T/17 cells assessed as reduction in cell viability at 10 to 100 uM measured after 72 hrs by MTT assay; format: cell-based; settings: hek293t/17, 72 h, dose 10-100 µM; outline: as §3
[24] = system: L929; experiment: Cytotoxicity against mouse L929 cells assessed as reduction in cell viability at 1 to 100 uM measured after 72 hrs; format: cell-based; settings: l929, 72 h, dose 1-100 µM
[25] = Cytotoxicity against human HEK293T/17 cells assessed as reduction in cell viability incubated for 24 hrs by MTT assay; format: cell-based; settings: hek293t/17, 24 h
Outline: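 HEK 293T/17 cultures were exposed to drug for 24 h and viability was read by standard MTT. Doses came from serial dilution in medium, top dose 100 μM. Controls were medium only, a DMSO vehicle at its highest level (0.1% in medium before adding to cells), and H2O2 as a toxic control. Runs were in quadruplicate (N = 4), reported as mean with SD and compared to 0 μM by two-tailed P.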

| Compound | Activity [1] | Activity [2] | Activity [3] | Emax [4] | Activity [5] | Activity [6] | EC50 ([7]; read-out: EC50) | Activity [8] | Activity [9] | Activity [10] | Stability [11] | Activity [12] | Activity [13] | Activity [14] | Activity [15] | Activity [16] | EC50 [17] | EC50 ([18]; read-out: EC50) | Activity [19] | Activity [22] | other results |
| --- | --- | --- | --- | --- | --- | --- | --- | --- | --- | --- | --- | --- | --- | --- | --- | --- | --- | --- | --- | --- | --- |
| Cc1nc(-c2ccc(C(F)(F)F)cc2)sc1CN(C)c1ccc(/C=C/C(=O)O)cc1 | Active | Active | Active | 44% | Active | Active | 24.7 µM | Toxic | Active | Toxic | Stable | Toxic | Non-Toxic | Active | Toxic | Active | 0.199 µM | 0.947 µM | inactive | – | – |
| Cc1cc(N(C)Cc2sc(-c3ccc(C(F)(F)F)cc3)nc2C)ccc1/C=C/C(=O)O | inactive | Active | Active | – | Active | inactive | – | Toxic | Active | Toxic | Stable | Toxic | Non-Toxic | Active | Toxic | Active | 0.335 µM | – | inactive | Non-Toxic | Activity [20]: Toxic; selectivity ratio [21]: 250; EC50 ([7]; cos-7): Not Active; Activity [23]: Toxic; EC50 ([18]; cos-7): Not Active; Activity [24]: Toxic |
| Cc1cc(SCc2sc(-c3ccc(C(F)(F)F)c(F)c3)nc2C)ccc1OCC(=O)O | – | Active | – | > 108% | – | inactive | 9.53 µM | – | Active | – | – | Toxic | – | Active | – | – | – | 2.5 µM | inactive | Toxic | Activity [25]: Toxic; Activity [23]: Toxic; Activity [24]: Toxic |
